From PubChem BioAssay
The source made the active and inactive calls.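 The calls were made as follows, unless noted: active = viability loss from added drug above about 55%, and viability with drug at most 40%, in both replicates (limit read from the data, passing the limit was not always enough); inconclusive = both conditions met in only one replicate; inactive = neither replicate meets both conditions.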

Experiments:
[1] = reducers of endogenous Her2 protein level, primary screen, SKBR3 breast tumor cells, AlphaScreen, ATP viability (AID 461;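 active = Her2 level under about 52% in both replicate screens, with viability over 70% of control, limit read from the data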;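 as to Her2 level: lower value means less Her2 protein in the cells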;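 as to viability: percent of carrier control wells set as 100% viability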); settings: 18-24 h, measured here: SKBR3 viability, ATP luminescence, at 10 µM
[2] = biological target: Receptor tyrosine-protein kinase erbB-2 (Homo sapiens) (UniProt P04626); test: as above; settings: 18-24 h, at 10 µM, stronger effect = lower value
Chain of Receptor tyrosine-protein kinase erbB-2 (Homo sapiens) (P04626 whole entry, looked up): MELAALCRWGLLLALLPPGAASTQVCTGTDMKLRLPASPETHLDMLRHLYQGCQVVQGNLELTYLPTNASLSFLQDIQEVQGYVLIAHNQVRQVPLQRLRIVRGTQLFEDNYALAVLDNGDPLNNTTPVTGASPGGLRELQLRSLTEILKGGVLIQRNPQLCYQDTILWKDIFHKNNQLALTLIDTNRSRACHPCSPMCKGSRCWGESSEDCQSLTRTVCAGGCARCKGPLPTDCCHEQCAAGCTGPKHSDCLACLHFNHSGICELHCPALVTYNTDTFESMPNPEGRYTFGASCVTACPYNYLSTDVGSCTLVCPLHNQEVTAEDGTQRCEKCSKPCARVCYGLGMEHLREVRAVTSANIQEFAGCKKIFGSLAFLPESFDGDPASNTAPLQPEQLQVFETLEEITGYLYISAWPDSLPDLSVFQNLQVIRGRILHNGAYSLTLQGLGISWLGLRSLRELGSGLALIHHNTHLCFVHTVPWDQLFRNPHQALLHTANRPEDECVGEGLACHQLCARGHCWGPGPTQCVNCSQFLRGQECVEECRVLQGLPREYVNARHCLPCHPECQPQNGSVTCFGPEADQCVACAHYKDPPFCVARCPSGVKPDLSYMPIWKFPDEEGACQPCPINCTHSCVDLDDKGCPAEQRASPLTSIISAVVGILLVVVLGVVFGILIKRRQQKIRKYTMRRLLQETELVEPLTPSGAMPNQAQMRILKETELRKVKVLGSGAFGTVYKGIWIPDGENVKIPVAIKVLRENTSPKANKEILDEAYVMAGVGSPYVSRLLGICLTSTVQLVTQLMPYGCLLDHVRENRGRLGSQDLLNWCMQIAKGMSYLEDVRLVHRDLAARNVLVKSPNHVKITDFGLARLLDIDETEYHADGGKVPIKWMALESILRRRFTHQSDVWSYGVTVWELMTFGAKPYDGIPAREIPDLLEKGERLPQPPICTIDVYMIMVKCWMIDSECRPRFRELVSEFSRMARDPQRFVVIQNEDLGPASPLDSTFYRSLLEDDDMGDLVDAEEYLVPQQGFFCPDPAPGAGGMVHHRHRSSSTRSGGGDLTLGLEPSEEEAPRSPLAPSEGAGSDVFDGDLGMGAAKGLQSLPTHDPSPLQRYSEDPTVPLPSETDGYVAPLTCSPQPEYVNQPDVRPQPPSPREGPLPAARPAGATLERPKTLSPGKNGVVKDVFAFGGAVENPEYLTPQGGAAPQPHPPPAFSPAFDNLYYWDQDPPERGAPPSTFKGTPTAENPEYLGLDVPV

[3] = SK-BR-3 cell growth inhibitors, pilot screen, 24 h, human (AID 572;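 active = viability at or below 10% of carrier control in both of two separate runs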;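 also: compound exposure lasted between 18 and 24 h rather than exactly 24 h; 100% = carrier-treated control wells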); settings: SK-BR-3 viability, CellTiter-Glo luminescence, at 10 µM, stronger effect = lower value
[4] = HUVEC growth inhibition – cell-based, human, primary screen (AID 575;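 active = viability at or below 30% in both replicate assays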;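 also: 100% = median of untreated cell wells with 0.1% DMSO on each plate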); settings: HUVEC proliferation, CellTiter-Glo luminescence, 72 h; at 10 µM; stronger effect = lower value
Procedure, shortened: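 System: primary human umbilical vein endothelial cells; Quantity: 1250 endothelial cells in each well; Buffer or medium: supplemented EBM, 2% fetal bovine serum; Doses: one dose, 10 µM final, 0.1% DMSO; Incubation: 72 h compound incubation; Technique: ATP-based CellTiter-Glo luminescent read; Evaluation: percent of median DMSO-control luminescence; Controls: vehicle and MePR control wells.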

[5] = growth inhibitors of H69AR lung tumor, primary screen, human, duplicate replicates (AID 580;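 active = viability at or under a set limit in both replicates, limit being median viability minus 3 SD, cut at about 48% in these data, passing the limit was not always enough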;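 also: 100% = mean luminescence of untreated wells and 0% = no signal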); settings: H69AR lung tumor cells viability, ATP luminescence, 72 h; at 10 µM; stronger effect = lower value
[6] = reversal of MRP1-mediated doxorubicin resistance, pilot screen, H69AR cells, doxorubicin co-treatment (AID 601); settings: CellTiter-Glo, 72 h, at 10 µM; for differential viability (reversal): stronger effect = higher value
[7] = 384-well plate pilot, post-Golgi transport modulator project, inhibition of yeast transport mutant growth (AID 636; in the data active = inhibition above about 31%); settings: absorbance 615 nm, about 18 h, stronger effect = higher value
[8] = growth suppression of yeast trafficking mutant, preliminary HTS, modulators of trafficking downstream of Golgi apparatus project, 1536-format plate, OD 615 nm (AID 637; in the data active = inhibition above about 30%); settings: yeast transport mutant growth, absorbance 615 nm, 18 h; stronger effect = higher value
[9] = H69AR cells + 2 uM doxorubicin, measured here: viability with 2 uM doxorubicin, stronger effect = lower value
[10] = H69AR cells, compound alone cytotoxicity

Row | Structure (SMILES) | viability [1] [%] | Her2 level [2] | viability [3] | viability [4] | viability [5] | differential viability (reversal) ([6]; H69AR cells + 2 uM doxorubicin) | viability [6, 9] [%] | viability [6, 10] [%] | inhibition [7] | inhibition [8]
1 | Fc1ccc(C(c2nnnn2Cc2ccco2)N2CCN(C3CCCCC3)CC2)cc1 (stereo not given) | 67 | 86.5% (inactive) | 67% (inactive) | 92.5% (inactive) | 94.1% (inactive) | 5.67% (inactive) | 88.5 | 94.1 | 2% (inactive) | 21.9% (inactive)
2 | CN(C)S(=O)(=O)c1ccc(C(=O)Nc2ccccc2C(=O)O)cc1 | 102 | 88.5% (inactive) | 102% (inactive) | 102% (inactive) | 94.6% (inactive) | -1.06% (inactive) | 95.7 | 94.6 | -3.03% (inactive) | -3.17% (inactive)
3 | O=C1CC(N2CCN(c3ccc(Cl)c(Cl)c3)CC2)C(=O)N1 (stereo not given) | 67.5 | 103% (inactive) | 67.5% (inactive) | 76.5% (inactive) | 107% (inactive) | 18.3% (inactive) | 89.1 | 107 | -2.84% (inactive) | 27.7% (inactive)
4 | CC(=O)Oc1ccc(-c2ccc(C(=O)O)cc2)cc1 | 87 | 110% (inactive) | 87% (inactive) | 94.5% (inactive) | 107% (inactive) | 18.3% (inactive) | 88.8 | 107 | -0.64% (inactive) | -7.83% (inactive)
5 | CCN1CCN(Cc2ccc(NC(=O)Nc3ccc(SC)cc3)cc2)CC1 | 97.5 | 82.5% (inactive) | 97.5% (inactive) | 62% (inactive) | 98.4% (inactive) | 18.2% (inactive) | 80.1 | 98.4 | -4.93% (inactive) | 1.94% (inactive)
6 | O=C(CSc1nnc(-c2ccccc2Cl)n1Cc1ccco1)Nc1ccc2c(c1)OCCO2 | 83.5 | 80% (inactive) | 83.5% (inactive) | 93.9% (inactive) | 77.7% (inactive) | -12.8% (inactive) | 90.5 | 77.7 | -3.07% (inactive) | -4.75% (inactive)
7 | O=C(Nc1ccc(OC(=O)c2ccco2)cc1)c1ccco1 | 96.5 | 99.5% (inactive) | 96.5% (inactive) | 103% (inactive) | 85.3% (inactive) | -10.4% (inactive) | 95.7 | 85.3 | -5.73% (inactive) | -10.5% (inactive)
8 | CC(C(=O)N1CCCCC1)n1ncn2cccc2c1=O (stereo not given) | 93.5 | 93.5% (inactive) | 93.5% (inactive) | 94.2% (inactive) | 102% (inactive) | 17.3% (inactive) | 85.1 | 102 | -1.58% (inactive) | -2.91% (inactive)
9 | CCn1c(=O)cc(SCC(=O)Nc2cccnc2)c2ccccc21 | 91.5 | 89.5% (inactive) | 91.5% (inactive) | 56.5% (inactive) | 104% (inactive) | 14.7% (inactive) | 89.3 | 104 | -1.32% (inactive) | 1.43% (inactive)
10 | COc1ccccc1NC(=O)c1cc2n(n1)C(C(F)(F)F)CC(c1ccc3c(c1)OCO3)N2 (stereo not given) | 85 | 95% (inactive) | 85% (inactive) | 47.7% (inactive) | 73.3% (inactive) | -13.8% (inactive) | 87.1 | 73.3 | -4.03% (inactive) | -3.33% (inactive)
11 | CC(C)CCNC(=O)C(c1cccs1)N(CC1CCCO1)C(=O)Cn1nnc2ccccc21 (stereo not given) | 116 | 112% (inactive) | 116% (inactive) | 96.2% (inactive) | 89.8% (inactive) | 4.32% (inactive) | 85.5 | 89.8 | -5.71% (inactive) | -6.33% (inactive)
12 | N#Cc1cc2sc3nnc(-c4ccncc4)n3c2cc1C#N | 112 | 35.5% (active) | 112% (inactive) | 37.8% (inactive) | 32.3% (active) | -18.2% (inactive) | 50.5 | 32.3 | -1.71% (inactive) | 7.94% (inactive)
13 | CCOc1ccc(S(=O)(=O)NCC2CCCO2)c2cccnc12 (stereo not given) | 99 | 99.5% (inactive) | 99% (inactive) | 93.8% (inactive) | 93.6% (inactive) | 6.55% (inactive) | 87.1 | 93.6 | 0.13% (inactive) | 5.08% (inactive)
14 | Cc1cc(OCC(=O)N2CCOCC2)cc2oc(=O)c3ccccc3c12 | 108 | 100% (inactive) | 108% (inactive) | 109% (inactive) | 85.1% (inactive) | -0.74% (inactive) | 85.9 | 85.1 | 0.39% (inactive) | -10.8% (inactive)
15 | Cc1cccc(NC(=O)CCN2CCN(C/C=C/c3ccccc3)CC2)c1 | 87.5 | 84.5% (inactive) | 87.5% (inactive) | 66% (inactive) | 86.3% (inactive) | -9.71% (inactive) | 96.1 | 86.3 | -2.53% (inactive) | 3.23% (inactive)
16 | COc1ccccc1Nc1nc2ccccc2[nH]1 | 92 | 93.5% (inactive) | 92% (inactive) | 86.3% (inactive) | 72.8% (inactive) | -10.6% (inactive) | 83.4 | 72.8 | -9.07% (inactive) | -7.94% (inactive)
